Measurements published in ChEMBL document CHEMBL3875165, “Novel broad-spectrum and long-acting parenteral cephalosporins having an acyl cyanamide moiety at the C-3 terminal: Synthesis and structure-activity relationships” (Eur J Med Chem, 2016).

What was measured:
[1] = AUC (0 to infinity) in monkey at 20 mg/kg, iv administered as bolus dose by HPLC method; format: ADME, organism-based, Macaca mulatta; set-up: dose 20 mg/kg, time infinity, route intravenous; conditions: rhesus monkey, in vivo
Outline: (§1)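 Three monkeys per group received a single iv bolus of 20 mg/kg (1 mL/kg). Plasma levels were measured by HPLC. AUC0-∞, CLtot and T1/2 came from a 2-compartment fit.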

[2] = Half life in monkey at 20 mg/kg, iv administered as bolus dose by HPLC method; format: ADME, organism-based, Macaca mulatta; conditions: rhesus monkey, in vivo; outline: as §1
[3] = Total clearance in monkey at 20 mg/kg, iv administered as bolus dose by HPLC method; format: ADME, organism-based, Macaca mulatta; conditions: rhesus monkey, in vivo; outline: as §1
[4] = Protein binding in ICR mouse plasma after 30 mins by ultra-filtration method; format: ADME, cell-free; conditions: read-out: PPB (converted)
Outline: (§2)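 Mouse or monkey plasma was adjusted to pH 7 with CO2 and spiked with compound to a final 10 µg/ml. It was incubated 30 min at 37 °C, then ultrafiltered by centrifugation at 3200 rpm for 30 min at 25 °C. Free drug in the filtrate was measured by bioassay to give the bound fraction.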

[5] = Protein binding in cynomolgus monkey plasma after 30 mins by ultra-filtration method; format: ADME, cell-free, Macaca fascicularis; conditions: read-out: PPB (converted); outline: as §2
Staphylococcus aureus = experiment: Antibacterial activity against Staphylococcus aureus SMITH after 20 hrs by agar dilution method; format: functional
Outline: (§3)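 Agar dilution MIC on Sensitivity Disk Agar-N with 2-fold serial drug dilutions. Overnight Mueller Hinton broth cultures were diluted to about 10^6 CFU/mL, and 1 µL spots were applied. Plates were incubated 20 h at 37 °C before scoring.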

Streptococcus pneumoniae [6] = experiment: Antibacterial activity against penicillin-resistant Streptococcus pneumoniae SR16675 after 20 hrs by agar dilution method; format: functional; conditions: SR16675, 20 h
Outline: (§4)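 Agar dilution on Sensitivity Disk Agar-N. Overnight Mueller Hinton broth cultures were diluted to about 10^6 CFU/mL, and 1 µL spots were placed on agar plates holding 2-fold serial dilutions of antibiotic. Plates were incubated 20 h at 37 °C and then MICs were scored.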

Streptococcus pneumoniae [7] = experiment: Antibacterial activity against penicillin-resistant Streptococcus pneumoniae SR16750 after 20 hrs by agar dilution method; format: functional; conditions: SR16750, 20 h; outline: as §4
Haemophilus influenzae [8] = experiment: Antibacterial activity against beta-lactamase non-producing penicillin-resistant Haemophilus influenzae SR11435 after 20 hrs by agar dilution method; format: functional; conditions: SR11435, 20 h; outline: as §4
Haemophilus influenzae [9] = experiment: Antibacterial activity against beta-lactamase non-producing penicillin-resistant Haemophilus influenzae SR24106 after 20 hrs by agar dilution method; format: functional; conditions: SR24106, 20 h; outline: as §4
Moraxella catarrhalis = experiment: Antibacterial activity against Moraxella catarrhalis SR24290 after 20 hrs by agar dilution method; format: functional; conditions: SR24290, 20 h; outline: as §3
Escherichia coli = experiment: Antibacterial activity against Escherichia coli NIHJ JC-2 after 20 hrs by agar dilution method; format: functional; conditions: NIHJ JC-2, 20 h; outline: as §3
[10] = Half life in mouse at 20 mg/kg, iv administered as bolus dose by band-culture bioassay; conditions: in vivo
[11] = Total clearance in mouse at 20 mg/kg, iv administered as bolus dose by band-culture bioassay; conditions: in vivo
[12] = AUC (0 to infinity) in mouse at 20 mg/kg, iv administered as bolus dose by band-culture bioassay; conditions: in vivo

For `CCO/N=C(\C(=O)N[C@@H]1C(=O)N2C(C(=O)[O-])=C(/C=C/C[n+]3ccc(-n4ccc(/C([O-])=N/C#N)n4)cc3)CS[C@H]12)c1csc(N)n1.[Na+]`, the AUC [1] was 32100 ng·h/mL, the half-life [2] was 168 min and the clearance [3] was 0.54 mL/min/kg. For the same compound, the fraction unbound at 0.5 h [4] was 0.86, the fraction unbound at 0.5 h [5] was 0.14 and the MIC (Staphylococcus aureus) was 0.5 µg/mL. It also gave an MIC (Streptococcus pneumoniae [6]) of 0.25 µg/mL, an MIC (Streptococcus pneumoniae [7]) of 0.5 µg/mL and an MIC (Haemophilus influenzae [8]) of 0.063 µg/mL. It also gave an MIC (Haemophilus influenzae [9]) of 0.125 µg/mL, an MIC (Moraxella catarrhalis) of 2 µg/mL and an MIC (Escherichia coli) of 0.125 µg/mL. For the same compound, the half-life [10] was 52.2 min, the clearance [11] was 19.8 mL/min/kg and the AUC(0-inf) [12] was 16800 ng·h/mL.
Work on `CCO/N=C(\C(=O)N[C@@H]1C(=O)N2C(C(=O)[O-])=C(/C=C/C[n+]3ccc(-c4csc(/C([O-])=N/C#N)n4)cc3)CS[C@H]12)c1csc(N)n1.[Na+]` yielded an AUC [1] of 48000 ng·h/mL, a half-life [2] of 310 min and a fraction unbound at 0.5 h [4] of 0.69. The fraction unbound at 0.5 h [5] was 0.23, the MIC (Staphylococcus aureus) was 0.5 µg/mL and the MIC (Streptococcus pneumoniae [6]) was 0.125 µg/mL. The MIC (Streptococcus pneumoniae [7]) was 0.25 µg/mL, the MIC (Haemophilus influenzae [8]) was 0.063 µg/mL and the MIC (Haemophilus influenzae [9]) was 0.25 µg/mL. It also gave an MIC (Moraxella catarrhalis) of 2 µg/mL, an MIC (Escherichia coli) of 0.125 µg/mL and a half-life [10] of 44.4 min. For the same compound, the clearance [11] was 12.2 mL/min/kg and the AUC(0-inf) [12] was 27400 ng·h/mL.
In the case of `CCO/N=C(\C(=O)N[C@@H]1C(=O)N2C(C(=O)[O-])=C(C[n+]3ccc(-c4cc(/C([O-])=N/C#N)[nH]n4)cc3)CS[C@H]12)c1nc(N)sc1Cl.[Na+]`, the fraction unbound at 0.5 h [4] is reported as 0.43, the MIC (Staphylococcus aureus) is reported as 1 µg/mL and the MIC (Streptococcus pneumoniae [6]) is reported as 0.125 µg/mL. It also gave an MIC (Streptococcus pneumoniae [7]) of 0.25 µg/mL, an MIC (Haemophilus influenzae [8]) of 0.25 µg/mL and an MIC (Haemophilus influenzae [9]) of 2 µg/mL. For the same compound, the MIC (Moraxella catarrhalis) was 0.125 µg/mL, the MIC (Escherichia coli) was 2 µg/mL and the half-life [10] was 35.4 min. The clearance [11] was 8 mL/min/kg and the AUC(0-inf) [12] was 41500 ng·h/mL.
Compound `CCO/N=C(\C(=O)N[C@@H]1C(=O)N2C(C(=O)[O-])=C(C=CC[n+]3ccc(-c4cc(/C([O-])=N/C#N)[nH]n4)cc3)CS[C@H]12)c1csc(N)n1.[Na+]` has a fraction unbound at 0.5 h [4] of 0.76, an MIC (Staphylococcus aureus) of 0.25 µg/mL and an MIC (Streptococcus pneumoniae [6]) of 0.25 µg/mL. The MIC (Streptococcus pneumoniae [7]) was 0.5 µg/mL, the MIC (Haemophilus influenzae [8]) was 0.125 µg/mL and the MIC (Haemophilus influenzae [9]) was 0.25 µg/mL. The MIC (Moraxella catarrhalis) was 1 µg/mL, the MIC (Escherichia coli) was 0.125 µg/mL and the half-life [10] was 51 min. It also gave a clearance [11] of 19.1 mL/min/kg and an AUC(0-inf) [12] of 17400 ng·h/mL.
In the case of `CCCO/N=C(\C(=O)N[C@@H]1C(=O)N2C(C(=O)[O-])=C(C[n+]3ccc(-c4cc(/C([O-])=N/C#N)[nH]n4)cc3)CS[C@H]12)c1csc(N)n1.[Na+]` (stereo in doubt), the fraction unbound at 0.5 h [4] is reported as 0.63, the MIC (Staphylococcus aureus) is reported as 0.5 µg/mL and the MIC (Streptococcus pneumoniae [6]) is reported as 0.25 µg/mL. For the same compound, the MIC (Streptococcus pneumoniae [7]) was 0.5 µg/mL, the MIC (Haemophilus influenzae [8]) was 0.063 µg/mL and the MIC (Haemophilus influenzae [9]) was 1 µg/mL. The MIC (Moraxella catarrhalis) was 1 µg/mL, the MIC (Escherichia coli) was 1 µg/mL and the half-life [10] was 58.8 min. The clearance [11] was 37.4 mL/min/kg and the AUC(0-inf) [12] was 8900 ng·h/mL.
For `CCO/N=C(\C(=O)N[C@@H]1C(=O)N2C(C(=O)[O-])=C(C[n+]3ccc(-c4cc(/C([O-])=N/C#N)[nH]n4)cc3)CS[C@H]12)c1csc(N)n1.[Na+]` (stereo in doubt), the fraction unbound at 0.5 h [4] was 0.77, the MIC (Staphylococcus aureus) was 1 µg/mL and the MIC (Streptococcus pneumoniae [6]) was 0.25 µg/mL. The MIC (Streptococcus pneumoniae [7]) was 0.5 µg/mL, the MIC (Haemophilus influenzae [8]) was 0.063 µg/mL and the MIC (Haemophilus influenzae [9]) was 0.25 µg/mL. For the same compound, the MIC (Moraxella catarrhalis) was 0.5 µg/mL, the MIC (Escherichia coli) was 0.5 µg/mL and the half-life [10] was 68.4 min. For the same compound, the clearance [11] was 30.8 mL/min/kg and the AUC(0-inf) [12] was 10800 ng·h/mL.
For `CO/N=C(\C(=O)N[C@@H]1C(=O)N2C(C(=O)[O-])=C(C[n+]3ccc(-c4cc(/C([O-])=N/C#N)[nH]n4)cc3)CS[C@H]12)c1csc(N)n1.[Na+]` (stereo in doubt), the fraction unbound at 0.5 h [4] was 0.85, the MIC (Staphylococcus aureus) was 1 µg/mL and the MIC (Streptococcus pneumoniae [6]) was 0.25 µg/mL. For the same compound, the MIC (Streptococcus pneumoniae [7]) was 0.5 µg/mL, the MIC (Haemophilus influenzae [8]) was 0.063 µg/mL and the MIC (Haemophilus influenzae [9]) was 0.25 µg/mL. It also gave an MIC (Moraxella catarrhalis) of 2 µg/mL, an MIC (Escherichia coli) of 0.25 µg/mL and a half-life [10] of 54.6 min. It also gave a clearance [11] of 18.4 mL/min/kg and an AUC(0-inf) [12] of 18100 ng·h/mL.
Compound `N#C/N=C(\[O-])c1cc(-c2cc[n+](CC3=C(C(=O)[O-])N4C(=O)[C@@H](NC(=O)/C(=N\OCCF)c5csc(N)n5)[C@H]4SC3)cc2)n[nH]1.[Na+]` (stereo in doubt) has a fraction unbound at 0.5 h [4] of 0.76, an MIC (Staphylococcus aureus) of 1 µg/mL and an MIC (Streptococcus pneumoniae [6]) of 0.25 µg/mL. The MIC (Streptococcus pneumoniae [7]) was 0.5 µg/mL, the MIC (Haemophilus influenzae [8]) was 0.063 µg/mL and the MIC (Haemophilus influenzae [9]) was 0.125 µg/mL. It also gave an MIC (Moraxella catarrhalis) of 1 µg/mL, an MIC (Escherichia coli) of 0.25 µg/mL and a half-life [10] of 63.6 min. For the same compound, the clearance [11] was 26.2 mL/min/kg and the AUC(0-inf) [12] was 12700 ng·h/mL.
